In BindingDB's records for doi:10.1016/j.bmc.2014.05.061 (Academy of Sciences of The Czech Republic, 2014):
pKi: −log10 of the molar value.

Target: Glutamate carboxypeptidase 2 (Homo sapiens, UniProt Q04609)
Assay: Inhibition of human recombinant N-terminal Avi-tagged glutamate carboxypeptidase 2 extracellular domain (44 to 750 amino acids) using pteroyl-di-L-glutamate substrate by HPLC method
In short: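 Avi-GCPII (0.2 ng) in 25 mM Bis-Tris propane, 150 mM NaCl, 0.001% octaethylene glycol monododecyl ether, pH 7.4, preincubated with inhibitor (ten concentrations) 5 min at 37 °C. Reaction started with pteroyl-di-L-glutamate (20 µl of 4 µM stock), run 20 min at 37 °C, stopped with 2-PMPA. Substrate and product separated by isocratic HPLC, detected at 281 nm; IC50 from full curves, Ki mean ± SD, duplicate or triplicate.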

Sequence of Glutamate carboxypeptidase 2 (Q04609 whole entry, the tested form may be a part): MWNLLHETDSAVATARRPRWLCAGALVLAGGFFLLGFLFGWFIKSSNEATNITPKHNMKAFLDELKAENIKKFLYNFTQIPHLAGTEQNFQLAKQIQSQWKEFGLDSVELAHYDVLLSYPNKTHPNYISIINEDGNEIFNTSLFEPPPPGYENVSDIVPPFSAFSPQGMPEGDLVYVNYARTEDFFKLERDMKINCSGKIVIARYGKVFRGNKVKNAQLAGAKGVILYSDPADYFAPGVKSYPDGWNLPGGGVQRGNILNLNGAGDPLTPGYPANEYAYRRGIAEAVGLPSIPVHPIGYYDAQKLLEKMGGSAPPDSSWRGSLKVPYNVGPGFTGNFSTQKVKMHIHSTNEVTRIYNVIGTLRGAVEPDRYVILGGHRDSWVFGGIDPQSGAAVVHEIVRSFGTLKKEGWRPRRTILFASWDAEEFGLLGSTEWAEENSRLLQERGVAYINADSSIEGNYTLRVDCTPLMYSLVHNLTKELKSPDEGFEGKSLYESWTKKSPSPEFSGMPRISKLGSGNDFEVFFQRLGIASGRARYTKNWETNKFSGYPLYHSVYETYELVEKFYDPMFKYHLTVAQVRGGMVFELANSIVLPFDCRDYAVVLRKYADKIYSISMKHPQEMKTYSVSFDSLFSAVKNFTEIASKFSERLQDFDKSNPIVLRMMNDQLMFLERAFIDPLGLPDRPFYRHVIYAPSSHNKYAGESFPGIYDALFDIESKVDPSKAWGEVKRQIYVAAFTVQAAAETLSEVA

pKi: 9.66
Structure (SMILES): O=C(O)CC[C@H](NC(=O)N[C@@H](CCCCNC(=O)Nc1ccc(Br)cc1OCCNC(=O)CCOCCOCCOCCOCCOCCOCCOCCOCCOCCOCCOCCOCCNC(=O)CCCC[C@@H]1SC[C@@H]2NC(=O)N[C@@H]21)C(=O)O)C(=O)O
